Source: PMC3747594 (ACS Chemical Biology, 2013)
Changes are numbered by the printed parent chain. Values joined by “and” are separate entries in the source; they are usually repeats but may differ in a detail not shown here. Identical values can stand only once.

Tests used:
K2P2.1 (TREK-1) [1] = target: T1, K2P2.1 (TREK-1) (Mus musculus, UniProt P97438); experiment: Two-electrode voltage clamp in Xenopus oocytes, K2P2.1; type: cell-based, Murine
T1 sequence (P97438 1-411 isoform P97438-2): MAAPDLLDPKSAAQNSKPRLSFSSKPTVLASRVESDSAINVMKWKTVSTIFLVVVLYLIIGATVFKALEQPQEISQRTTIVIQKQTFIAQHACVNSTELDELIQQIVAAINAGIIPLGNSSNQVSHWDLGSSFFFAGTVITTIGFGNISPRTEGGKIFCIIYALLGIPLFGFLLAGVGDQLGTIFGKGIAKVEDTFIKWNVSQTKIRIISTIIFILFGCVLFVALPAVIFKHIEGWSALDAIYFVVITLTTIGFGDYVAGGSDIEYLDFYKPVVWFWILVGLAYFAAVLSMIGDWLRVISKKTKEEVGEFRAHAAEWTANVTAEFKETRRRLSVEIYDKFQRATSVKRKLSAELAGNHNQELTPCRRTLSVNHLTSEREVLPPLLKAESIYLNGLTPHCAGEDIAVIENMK

K2P2.1 (TREK-1) [2] = target: T1, K2P2.1 (TREK-1); experiment: Whole cell patch clamp in HEK-293T cells, K2P2.1; type: cell-based, Murine
K2P2.1 (TREK-1) G137I = target: T2, K2P2.1 (TREK-1) G137I (Mus musculus, UniProt P97438, G152I); experiment: Two-electrode voltage clamp in Xenopus oocytes, G137I mutant; type: cell-based, Murine
T2 sequence (P97438 1-411 isoform P97438-2 G137I): T1 sequence (P97438 1-411 isoform P97438-2) with G137I

K2P2.1 (TREK-1) W275S = target: T3, K2P2.1 (TREK-1) W275S (Mus musculus, UniProt P97438, W290S); experiment: Two-electrode voltage clamp in Xenopus oocytes, W275S mutant; type: cell-based, Murine
T3 sequence (P97438 1-411 isoform P97438-2 W275S): T1 sequence (P97438 1-411 isoform P97438-2) with W275S
In short: (§1)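 Murine channel cDNAs in pGEMHE/pMO were expressed in Xenopus oocytes and recorded by two-electrode voltage clamp. Bath contained 2 mM [K+]o at pH 7.4. Currents were elicited by a −150 to 50 mV ramp from a −80 mV holding potential. Responses were normalized to basal channel activity and fit with a modified Hill equation (EC50, Imax/Imin, Hill coefficient H). Values are mean ± SD or SEM from ≥2 independent experiments.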

K2P2.1 (TREK-1)-3G = target: T4, K2P2.1 (TREK-1)-3G (Mus musculus, UniProt P97438); experiment: Two-electrode voltage clamp in Xenopus oocytes, 3G mutant; type: cell-based, Murine
T4 sequence (P97438 16-426): T1 sequence (P97438 1-411 isoform P97438-2) with M1V

K2P10.1 (TREK-2) = target: T5, K2P10.1 (TREK-2) (Mus musculus, UniProt Q8BUW1); experiment: Two-electrode voltage clamp in Xenopus oocytes, K2P10.1; type: cell-based, Murine
T5 sequence (Q8BUW1 1-535): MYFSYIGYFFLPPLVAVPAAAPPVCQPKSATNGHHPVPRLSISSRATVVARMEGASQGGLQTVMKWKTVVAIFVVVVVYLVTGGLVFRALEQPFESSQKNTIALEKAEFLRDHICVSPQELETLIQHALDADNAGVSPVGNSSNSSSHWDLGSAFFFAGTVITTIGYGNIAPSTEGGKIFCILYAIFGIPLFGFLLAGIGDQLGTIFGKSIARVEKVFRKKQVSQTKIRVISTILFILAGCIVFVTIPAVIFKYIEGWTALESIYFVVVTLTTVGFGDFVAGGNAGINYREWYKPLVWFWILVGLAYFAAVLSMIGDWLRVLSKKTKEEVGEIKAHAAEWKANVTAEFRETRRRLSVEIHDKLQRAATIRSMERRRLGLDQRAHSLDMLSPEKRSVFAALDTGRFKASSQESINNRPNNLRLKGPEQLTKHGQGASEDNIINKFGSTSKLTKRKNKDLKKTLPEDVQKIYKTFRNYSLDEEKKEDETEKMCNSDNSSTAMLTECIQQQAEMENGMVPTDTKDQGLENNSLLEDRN
In short: as §1

K2P4.1 (TRAAK) = target: T6, K2P4.1 (TRAAK) (Mus musculus, UniProt O88454); experiment: Two-electrode voltage clamp in Xenopus oocytes, K2P4.1; type: cell-based, Murine
T6 sequence (O88454 1-398): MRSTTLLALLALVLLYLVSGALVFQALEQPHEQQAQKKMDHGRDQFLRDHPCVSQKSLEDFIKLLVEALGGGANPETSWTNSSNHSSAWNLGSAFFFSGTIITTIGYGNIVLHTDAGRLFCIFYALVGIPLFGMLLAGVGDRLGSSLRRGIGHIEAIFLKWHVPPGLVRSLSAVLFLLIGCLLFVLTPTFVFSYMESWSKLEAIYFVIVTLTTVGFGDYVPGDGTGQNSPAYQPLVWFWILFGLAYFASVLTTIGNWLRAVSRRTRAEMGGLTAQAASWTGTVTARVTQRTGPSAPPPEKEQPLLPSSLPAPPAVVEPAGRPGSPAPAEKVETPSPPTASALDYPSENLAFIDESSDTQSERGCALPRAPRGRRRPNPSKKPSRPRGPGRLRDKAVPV
In short: as §1

K2P9.1 (TASK-3) = K2P9.1 (TASK-3) (Mus musculus, UniProt Q3LS21); experiment: Two-electrode voltage clamp in Xenopus oocytes, K2P9.1; type: cell-based, Murine
In short: as §1

K2P5.1 (TASK-2) = target: T7, K2P5.1 (TASK-2) (Mus musculus, UniProt F6V9U5); experiment: Two-electrode voltage clamp in Xenopus oocytes, K2P5.1; type: cell-based, Murine; conditions: at 100 μM compound
T7 sequence (F6V9U5 1-502): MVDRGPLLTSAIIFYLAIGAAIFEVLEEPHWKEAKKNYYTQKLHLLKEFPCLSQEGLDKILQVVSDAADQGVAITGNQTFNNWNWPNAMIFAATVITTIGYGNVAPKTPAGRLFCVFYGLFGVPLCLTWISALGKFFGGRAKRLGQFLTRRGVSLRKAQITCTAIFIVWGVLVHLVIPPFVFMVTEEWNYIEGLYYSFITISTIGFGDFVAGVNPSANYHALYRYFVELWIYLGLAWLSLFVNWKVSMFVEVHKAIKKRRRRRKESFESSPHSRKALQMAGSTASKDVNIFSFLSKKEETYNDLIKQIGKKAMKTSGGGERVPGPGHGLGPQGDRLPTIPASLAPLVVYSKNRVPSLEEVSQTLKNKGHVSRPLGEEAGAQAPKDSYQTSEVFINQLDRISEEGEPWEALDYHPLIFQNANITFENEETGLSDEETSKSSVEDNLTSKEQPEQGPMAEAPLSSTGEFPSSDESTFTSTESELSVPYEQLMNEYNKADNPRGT
In short: as §1

K2P3.1 (TASK-1) = K2P3.1 (TASK-1) (Mus musculus, UniProt O35111); experiment: Two-electrode voltage clamp in Xenopus oocytes, K2P3.1; type: cell-based, Murine; conditions: at 100 μM compound
In short: as §1

K2P18.1 (TRESK) = target: T8, K2P18.1 (TRESK) (Mus musculus, UniProt Q6VV64); experiment: Two-electrode voltage clamp in Xenopus oocytes, K2P18.1; type: cell-based, Murine; conditions: at 100 μM compound
T8 sequence (Q6VV64 1-394): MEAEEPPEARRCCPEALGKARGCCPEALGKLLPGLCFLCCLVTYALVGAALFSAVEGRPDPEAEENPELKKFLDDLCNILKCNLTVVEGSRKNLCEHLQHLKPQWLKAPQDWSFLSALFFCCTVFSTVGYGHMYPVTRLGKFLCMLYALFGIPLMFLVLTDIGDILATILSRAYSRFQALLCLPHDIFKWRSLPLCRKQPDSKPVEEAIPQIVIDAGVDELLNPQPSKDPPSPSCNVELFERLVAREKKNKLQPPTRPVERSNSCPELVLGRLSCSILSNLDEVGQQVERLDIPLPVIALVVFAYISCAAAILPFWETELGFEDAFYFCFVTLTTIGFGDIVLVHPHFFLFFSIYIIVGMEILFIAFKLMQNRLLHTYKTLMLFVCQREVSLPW
In short: as §1

Kv7.2 (KCNQ2) = Kv7.2 (KCNQ2) (Homo sapiens, UniProt O43526); experiment: Two-electrode voltage clamp in Xenopus oocytes, Kv7.2; type: cell-based; conditions: at 100 μM
K2P2.1 (TREK-1) [3] = target: T1, K2P2.1 (TREK-1); experiment: Excised membrane patches; type: cell-based, Murine; conditions: 0 mV, 20 μM
K2P2.1 (TREK-1) [4] = conditions: at 1.6 mM; cited from earlier work
[5] = whole-cell, HEK-293T, 0 mV, 20 μM

Chain of K2P9.1 (TASK-3) (Q3LS21 whole entry): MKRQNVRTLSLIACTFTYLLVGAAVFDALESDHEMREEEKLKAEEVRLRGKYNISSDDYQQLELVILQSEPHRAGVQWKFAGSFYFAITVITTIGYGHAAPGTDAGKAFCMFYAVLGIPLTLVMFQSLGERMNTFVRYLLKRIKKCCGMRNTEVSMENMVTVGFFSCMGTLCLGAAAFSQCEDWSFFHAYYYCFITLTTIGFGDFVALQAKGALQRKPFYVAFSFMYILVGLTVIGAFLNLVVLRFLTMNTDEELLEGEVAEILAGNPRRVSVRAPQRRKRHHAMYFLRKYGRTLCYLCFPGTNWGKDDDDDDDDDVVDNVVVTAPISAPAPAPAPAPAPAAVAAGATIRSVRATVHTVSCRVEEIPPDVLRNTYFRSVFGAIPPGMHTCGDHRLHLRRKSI
Chain of K2P3.1 (TASK-1) (O35111 whole entry): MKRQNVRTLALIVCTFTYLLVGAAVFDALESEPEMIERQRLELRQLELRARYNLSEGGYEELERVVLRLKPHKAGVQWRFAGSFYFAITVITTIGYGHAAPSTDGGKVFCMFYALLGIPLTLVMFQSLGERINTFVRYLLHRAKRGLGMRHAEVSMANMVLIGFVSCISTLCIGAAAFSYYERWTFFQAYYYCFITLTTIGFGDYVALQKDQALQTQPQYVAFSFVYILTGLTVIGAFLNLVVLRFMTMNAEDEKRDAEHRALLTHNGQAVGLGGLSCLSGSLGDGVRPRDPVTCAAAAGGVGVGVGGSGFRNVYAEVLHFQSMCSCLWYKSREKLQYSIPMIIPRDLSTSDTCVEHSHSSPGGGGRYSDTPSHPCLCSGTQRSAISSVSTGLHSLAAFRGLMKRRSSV
Chain of Kv7.2 (KCNQ2) (O43526 whole entry): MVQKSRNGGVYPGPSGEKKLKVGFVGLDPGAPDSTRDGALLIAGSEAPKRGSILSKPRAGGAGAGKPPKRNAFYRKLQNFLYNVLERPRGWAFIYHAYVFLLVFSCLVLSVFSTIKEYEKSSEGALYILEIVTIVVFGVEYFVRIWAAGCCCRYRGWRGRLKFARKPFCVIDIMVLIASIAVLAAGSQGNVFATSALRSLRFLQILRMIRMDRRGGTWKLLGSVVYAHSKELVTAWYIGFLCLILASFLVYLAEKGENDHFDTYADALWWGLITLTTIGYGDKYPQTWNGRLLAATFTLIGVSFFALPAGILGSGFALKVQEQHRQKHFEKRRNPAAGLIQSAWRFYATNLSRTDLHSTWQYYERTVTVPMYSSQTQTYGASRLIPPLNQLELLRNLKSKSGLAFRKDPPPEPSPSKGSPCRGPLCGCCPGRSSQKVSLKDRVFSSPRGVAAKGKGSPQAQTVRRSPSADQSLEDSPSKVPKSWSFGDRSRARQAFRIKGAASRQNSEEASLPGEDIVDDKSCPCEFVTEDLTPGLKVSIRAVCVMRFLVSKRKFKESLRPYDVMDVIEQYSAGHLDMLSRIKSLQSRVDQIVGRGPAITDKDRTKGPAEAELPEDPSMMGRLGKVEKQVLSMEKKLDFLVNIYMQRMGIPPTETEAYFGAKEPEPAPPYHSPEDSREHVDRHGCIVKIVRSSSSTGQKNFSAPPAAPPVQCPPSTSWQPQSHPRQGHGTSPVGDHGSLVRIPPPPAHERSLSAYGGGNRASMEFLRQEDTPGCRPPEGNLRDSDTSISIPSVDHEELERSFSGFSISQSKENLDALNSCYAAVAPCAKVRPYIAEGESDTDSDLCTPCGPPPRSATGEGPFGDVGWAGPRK

CC1(C)c2cc(Cl)ccc2N(CCc2nnn[nH]2)c2ccc(Cl)cc21 [ML67-33, 2,7-dichloro-9,9-dimethyl-10-[2-(1H-tetrazol-5-yl)-ethyl]-9,10-dihydro-acridine]
improved potency (fold) (K2P2.1 (TREK-1) [1]; EC50 compared to ML67-18): 5 fold
H (cooperativity coefficient from the Hill equation) (K2P2.1 (TREK-1) [1]; Xenopus oocytes): 3.6 ± 0.4
Emax (fold) (K2P2.1 (TREK-1) [1]; Xenopus oocytes, at 100 μM compound): 11.1 ± 0.4 fold
Emax (fold) (K2P2.1 (TREK-1) [1]; Xenopus oocytes, normalized to basal activity): 11.1 ± 0.4 fold and ~11 fold
Emax (fold) (K2P2.1 (TREK-1) [2]; HEK293 cells): 11.4 ± 1.1 fold
H (cooperativity coefficient from the Hill equation) (K2P2.1 (TREK-1) [2]; HEK293 cells): 2.3 ± 0.7
Emax (K2P2.1 (TREK-1) [2]; HEK cells, at 100 μM): 11.4 ± 1.1
half-maximal activation time (t1/2act) (K2P2.1 (TREK-1) [2]; [5]): 4.1 ± 0.5 s
time of return to baseline following washout (t1/2wash) (K2P2.1 (TREK-1) [2]; [5]): 3.9 ± 0.5 s
response to activation (in words) (K2P2.1 (TREK-1) G137I): completely resistant
Emax (fold) (K2P2.1 (TREK-1) G137I; at 150 μM): 0.9 ± 0.1 at 150 μM fold
Emax (fold) (K2P2.1 (TREK-1) W275S): 5.1 ± 0.6 fold
H (cooperativity coefficient from the Hill equation) (K2P2.1 (TREK-1) W275S): 1.6 ± 0.7
EC50 (K2P2.1 (TREK-1)-3G): 49.4 ± 1.1 µM
H (cooperativity coefficient from the Hill equation) (K2P2.1 (TREK-1)-3G): 2.2 ± 0.4
Emax (fold) (K2P10.1 (TREK-2)): 11.4 ± 1.8 fold
H (cooperativity coefficient from the Hill equation) (K2P10.1 (TREK-2)): 1.6 ± 0.6
Emax (K2P10.1 (TREK-2); at 100 μM): 11.4 ± 1.8
H (cooperativity coefficient from the Hill equation) (K2P4.1 (TRAAK)): 1.8 ± 0.4
Emax (fold) (K2P4.1 (TRAAK); at 100 μM compound): 14.7 ± 1.12 fold and 14.7 ± 1.1 fold and 14.7 ± 1.1 ^d fold
Emax (K2P9.1 (TASK-3); at 100 μM): 1.7 ± 0.3
Emax (fold) (K2P9.1 (TASK-3); at 150 μM): 2.1 ± 0.4 at 150 μM fold
Emax (fold) (K2P5.1 (TASK-2)): 2.0 ± 0.1 fold
Emax (fold) (K2P3.1 (TASK-1)): 1.1 ± 0.0 fold and 1.1 ± 0.1 ^d fold
Emax (fold) (K2P18.1 (TRESK)): 0.9 ± 0.1 fold and 0.9 ± 0.1 ^d fold
effect on Kv7.2 (KCNQ2) (in words) (Kv7.2 (KCNQ2)): no effect
t1/2act (K2P2.1 (TREK-1) [3]; inside-out patch): 10.8 ± 1.3 s
t1/2wash (K2P2.1 (TREK-1) [3]; inside-out patch): 22.0 ± 5.1 s
t1/2act (K2P2.1 (TREK-1) [3]; outside-out patch): 4.6 ± 0.9 s
t1/2wash (K2P2.1 (TREK-1) [3]; outside-out patch): 3.1 ± 0.7 s

ClC(Cl)Cl [chloroform]
reported activation (fold) (K2P2.1 (TREK-1) [4]): 5.5 fold
